High-throughput results as filed in PubChem.
PAFAH1B2 FP inh – PAFAH1B2 enzyme inhibitors, primary screen, biochemical, fluorescence polarization, human; Platelet-activating factor acetylhydrolase IB subunit alpha2 (Homo sapiens), P68402; recombinant PAFAH1B2, FP-rhodamine activity probe; inhibition, % at 3.39 µM; 1.2% of 340,000 active;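 active = inhibition above the mean of all tested compounds plus 3 SD, cut at about 24% in these data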;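 note: 0% = enzyme with DMSO and 100% = wells lacking PAFAH1B2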
GRIN3A LBD mod – binders of NR3A ligand-binding domain, primary screen, biophysical, differential scanning fluorimetry, uHTS; NR3A LBD differential scanning fluorimetry, Tm shift; 0% = protein alone, 100% = glycine-bound protein; 2.5% of 340,000 active; AID 1259313, 2017; Tm shift relative to glycine control, % at 25 µM; Glutamate receptor ionotropic, NMDA 3A (GRIN3A) ligand-binding domain;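 active = melting temperature shift of at least 10% of the positive control shift, at one fixed dose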
PAFAH1B3 FP inh – PAFAH1B3 enzyme inhibitors, primary screen, biochemical, fluorescence polarization, human. inhibition, % at 3.39 µM. recombinant PAFAH1B3, FP-rhodamine probe. 0.28% of 340,000 active. Platelet-activating factor acetylhydrolase IB subunit alpha1 (Homo sapiens), Q15102;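 active = inhibition above the screen-wide average of all tested compounds plus 3 SD, cut at about 25% in these data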;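 note: 0% = enzyme with DMSO only and 100% = wells lacking PAFAH1B3 protein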
Target sequence (Q15102 whole entry, looked up): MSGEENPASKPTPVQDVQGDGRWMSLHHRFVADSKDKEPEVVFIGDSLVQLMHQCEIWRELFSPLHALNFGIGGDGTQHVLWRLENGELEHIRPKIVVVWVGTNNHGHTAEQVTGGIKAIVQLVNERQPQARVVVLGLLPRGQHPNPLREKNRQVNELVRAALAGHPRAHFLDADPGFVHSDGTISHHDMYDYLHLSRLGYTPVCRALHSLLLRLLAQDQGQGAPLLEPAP
pPAFAH inh – pPAFAH enzyme inhibitors, primary screen, biochemical, fluorescence polarization, human; 1.5% of 330,000 active; recombinant pPAFAH, FP-rhodamine probe fluorescence polarization; inhibition, % at 3.39 µM; AID 463082, 2010; Platelet-activating factor acetylhydrolase (Homo sapiens), Q13093;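 active = inhibition above the mean inhibition across the screen plus 3 SD, cut at about 25% in these data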;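 note: inhibitors block binding of the rhodamine activity-based probe so polarization drops; 0% = enzyme with DMSO and 100% = wells lacking pPAFAH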
UCH37 DUB inh – inhibitors of human UCH37 deubiquitinase, primary screen, biochemical, Ub-AMC cleavage, fluorescence; purified proteasome/UCH37; inhibition, % (no concentration beside the values); 0.33% of 330,000 active; AID 588478, 2011;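 active = mean inhibition over replicate wells above about 20%, limit read from the data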;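 note: 0% = compound-free wells with enzyme and 100% = wells lacking proteasome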
Target sequence (Q9Y5K5 whole entry, looked up): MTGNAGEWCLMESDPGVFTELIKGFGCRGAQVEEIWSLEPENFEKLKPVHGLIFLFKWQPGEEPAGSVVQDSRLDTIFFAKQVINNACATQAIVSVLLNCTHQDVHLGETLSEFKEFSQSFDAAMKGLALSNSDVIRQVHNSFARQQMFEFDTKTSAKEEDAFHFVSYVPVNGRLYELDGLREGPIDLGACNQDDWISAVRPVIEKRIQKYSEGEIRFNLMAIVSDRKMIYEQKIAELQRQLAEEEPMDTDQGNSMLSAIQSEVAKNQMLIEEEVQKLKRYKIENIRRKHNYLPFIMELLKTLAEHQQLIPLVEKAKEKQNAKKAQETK
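Material: Human UCH37 enzyme supplied as purified proteasome complex | Schedule: 30 min compound-proteasome preincubation then 25 min substrate reaction, room temperature | Detection: AMC fluorescence from Ub-AMC cleavage, excitation 355 nm, emission 460 nm | Benchmarks: Wells without proteasome as full block, compound-free enzyme plus substrate as uninhibited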
PAFAH2 inh – PAFAH2 enzyme inhibitors, primary screen, biochemical, fluorescence polarization, human; recombinant PAFAH2, FP-rhodamine activity probe; 0.99% of 340,000 active; inhibition, % at 3.39 µM;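 active = inhibition above the mean over all tested compounds plus 3 SD, cut at about 30% in these data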;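 note: inhibitors block probe labeling of enzyme so polarization drops; 0% = enzyme with DMSO and 100% = wells lacking PAFAH2 protein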
Starred values were filed as active, the others as inactive; / = no result given. Hits are enriched below; roughly 4.8% of the tested compounds scored in any of these assays.

SMILES	PAFAH1B2 FP inh	GRIN3A LBD mod	PAFAH1B3 FP inh	pPAFAH inh	UCH37 DUB inh	PAFAH2 inh
C/C(=N/Nc1cc(-c2ccccc2)nc(-c2ccccc2)n1)c1ccc(O)cc1	-8	34*	6	7	/	-7
CCOc1ccccc1C=c1sc2ncnn2c1=O	/	/	/	/	3	/
COc1ccc(C(=O)Nc2ccc(S(=O)(=O)N3CCOCC3)cc2)cc1[N+](=O)[O-]	5	35*	-4	9	2	2
COc1cc(C=NNC(=O)CN2CCOCC2)ccc1OCc1ccccc1	/	/	/	/	0	/
CCOC(=O)c1cc(CC)sc1N=CC1C(=O)CC(C)(C)CC1=O	/	/	/	/	-1	/
CCCCC1=CC2=CC(=O)C(C)(OC(=O)CC)C(=O)C2=CN1CCOC (stereo not given)	-4	61*	-1	3	3	-2
N#CCC(=O)Nc1ccc(C(=O)OCC(=O)NC(=O)Nc2ccc3c(c2)OCCO3)cc1	-4	3	3	-8	-2	-9
COC(=O)c1sccc1NC(=O)Nc1cccc(F)c1	-2	10*	3	5	1	-1
Cc1cc(C)c2nc(NNC(=O)c3cc(=O)c4ccccc4o3)sc2c1	8	2	22	26*	3	16
Cc1ccc(C)c(N2CCN(C(=O)CCc3nc(-c4ccccc4)no3)CC2)c1	7	15*	6	3	4	-1
O=C(O)C(CC(=O)c1ccc(Cl)cc1)=NNc1ccc([N+](=O)[O-])cc1[N+](=O)[O-]	/	/	/	/	17	/
Cc1ccsc1C(=O)OCC(=O)NCCNC(=O)COC(=O)c1sccc1C	3	0	-2	3	5	2
c1ccc(NN=C(Cc2nc3ccccc3[nH]2)c2ccccc2)cc1	/	/	/	/	2	/
COc1cc(/C=N/Nc2nc3ccccc3[nH]2)cc(OC)c1O	6	-2	5	15	/	4
O=C(/C=C/c1ccc(S(=O)(=O)NCc2ccco2)cc1)NCc1cccc(Cl)c1	-1	1	7	29*	5	2
Cc1ccc(S(=O)(=O)N2CCC(=O)N(CCOCc3cccc(Cl)c3)CC2)cc1	11	1	-5	21	2	9
O=C1N/C(=N/Nc2ccccc2)S/C1=C\c1ccccc1	12	10*	12	14	-4	11
O=C(Cc1ccccc1)N/N=C/c1cc(Br)cc(Br)c1O	8	12*	7	14	/	6
CC1=NN(c2cccc(C(=O)O)c2)C(=O)/C1=C\C=C/c1ccccc1	/	12*	/	/	7	/
O=C1CCS/C(=N\N=Cc2ccc(Cl)cc2Cl)N1	/	/	/	/	4	/
COc1cc(-c2nc(-c3ccc(NC(=O)c4ccc5c(c4)OCO5)cc3)no2)cc(OC)c1OC	-3	-4	-11	-4	-11	-16
Cc1csc(NC(=O)/C=C/c2ccc3c(c2)OCO3)n1	-8	-4	4	5	-12	2
CCCCCCCCCCCCN1[C@@H](CC(C)=O)c2cc(C(F)(F)F)ccc2S1(=O)=O	5	-3	5	5	1	-10
CCCCn1ccnc1C(=O)c1cccc(S(=O)(=O)N2CC(C)CC(C)C2)c1 (stereo not given)	3	16*	0	3	2	3
CC(C)(C)c1ccc(-c2cc(-c3ccccc3O)[nH]n2)cc1	-4	19*	10	4	0	-18
SMILES	PAFAH1B2 FP inh	GRIN3A LBD mod	PAFAH1B3 FP inh	pPAFAH inh	UCH37 DUB inh	PAFAH2 inh
COc1ccc(Oc2c(C=O)c3ccccc3n2C)cc1	0	1	-1	-2	-3	-9
COc1ccc(C(=O)/C(C#N)=N/Nc2cccc([N+](=O)[O-])c2)cc1	2	10*	12	/	/	15
CC(=NNC(=O)C1CCN(S(=O)(=O)c2ccc(C)cc2)CC1)c1cccc([N+](=O)[O-])c1	/	/	/	/	4	/
Cc1ccc(NCC(=O)N/N=C/c2c[nH]c3ccccc23)cc1	4	24*	11	5	/	5
O=C(CSc1nnc(CNC(=O)c2cccs2)o1)Nc1cccc(F)c1	7	2	4	0	1	2
OCCN1CCN(c2nc(-c3ccccc3O)nc3ccccc23)CC1	0	19*	0	6	8	-2
Cc1ccc(C=NNc2cccc(C(=O)O)c2)s1	/	/	/	/	9	/
O=C(c1ccccc1)N1CCC(CC2CC(c3cccc(Br)c3)=NO2)(C(=O)NCC2CCCCC2)CC1 (stereo not given)	1	-1	-7	26*	1	-1
COc1ccc(CC(=O)NN=Cc2cccnc2)cc1OC	/	/	/	/	0	/
O=C(Cc1nnc(NC(=O)c2ccccc2)s1)N/N=C\c1ccc(O)c(O)c1	3	4	12	27*	/	16
O=[N+]([O-])c1cccc(N/N=C/c2ccc(N3CCOCC3)cc2)c1	6	22*	5	15	/	0
O=C(NN=Cc1c[nH]c2ccccc12)C1CC1c1ccccc1 (stereo not given)	/	/	/	/	2	/
COc1ccc(-n2c(SCC(=O)N3CCOCC3)nc(O)c(Cc3ccccc3)c2=O)cc1	1	0	3	-1	30*	-3
O=C(O)/C=C\C(=O)Nc1ccc(N2CCN(c3ccc(Cl)cc3)CC2)cc1	25*	1	4	15	/	5
O=C(NN1C(=O)C2C(c3ccccc3)C=CC(c3ccccc3)C2C1=O)c1ccccc1 (stereo not given)	9	9	7	-1	4	-2
COc1ccc(C(C)=NNc2ccc([N+](=O)[O-])cc2S(=O)(=O)Nc2ccccc2C(=O)O)c(OC)c1	-5	9	-7	31*	18	12
CCS(=O)(=O)N1CCN(c2ccc([N+](=O)[O-])c(N3CCOCC3)c2)CC1	1	16*	3	-2	12	13
O=C(COC(=O)CCC(=O)c1cccs1)NC1CCCCC1	6	0	13	2	4	4
Cc1ccc(OCC(=O)NN=Cc2ccc(C)o2)c(C)c1	/	/	/	/	3	/
